# Assay results from different studies.
# Compare with care: the assays were run in different laboratories.
# Target: Serine/threonine-protein kinase LATS2 (LATS2, Homo sapiens, UniProt Q9NRM7)
# Sequence (Q9NRM7 1-1088, as in one of the studies): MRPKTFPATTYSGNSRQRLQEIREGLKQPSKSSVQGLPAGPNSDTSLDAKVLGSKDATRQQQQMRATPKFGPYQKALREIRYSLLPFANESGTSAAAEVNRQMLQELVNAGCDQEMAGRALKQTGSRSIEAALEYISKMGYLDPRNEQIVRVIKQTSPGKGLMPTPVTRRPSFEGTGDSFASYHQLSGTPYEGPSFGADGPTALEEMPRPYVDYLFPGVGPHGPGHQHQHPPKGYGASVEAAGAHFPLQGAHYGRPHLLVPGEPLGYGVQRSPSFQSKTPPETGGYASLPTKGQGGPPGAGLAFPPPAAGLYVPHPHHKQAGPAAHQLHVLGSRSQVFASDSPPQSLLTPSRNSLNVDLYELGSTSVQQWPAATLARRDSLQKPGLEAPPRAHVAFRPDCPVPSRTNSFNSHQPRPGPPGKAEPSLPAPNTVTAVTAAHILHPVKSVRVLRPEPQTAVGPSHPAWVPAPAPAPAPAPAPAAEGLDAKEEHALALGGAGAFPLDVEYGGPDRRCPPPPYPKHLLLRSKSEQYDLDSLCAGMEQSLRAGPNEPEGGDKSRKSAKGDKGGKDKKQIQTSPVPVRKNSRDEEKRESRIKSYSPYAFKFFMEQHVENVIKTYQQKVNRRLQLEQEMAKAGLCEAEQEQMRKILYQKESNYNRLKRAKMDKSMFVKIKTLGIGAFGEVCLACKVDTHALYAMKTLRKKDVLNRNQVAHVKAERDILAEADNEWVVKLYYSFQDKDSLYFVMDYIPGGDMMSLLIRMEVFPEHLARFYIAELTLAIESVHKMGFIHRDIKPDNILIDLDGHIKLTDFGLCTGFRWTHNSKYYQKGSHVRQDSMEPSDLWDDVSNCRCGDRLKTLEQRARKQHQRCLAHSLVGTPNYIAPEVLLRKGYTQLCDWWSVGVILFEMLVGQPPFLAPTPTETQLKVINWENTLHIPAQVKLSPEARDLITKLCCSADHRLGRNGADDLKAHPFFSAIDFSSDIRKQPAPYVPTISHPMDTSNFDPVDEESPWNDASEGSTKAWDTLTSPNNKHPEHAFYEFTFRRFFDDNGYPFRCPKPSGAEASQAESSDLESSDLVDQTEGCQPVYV
read-out,method,concentration,remaining binding,Structure (SMILES)
binding,competition with immobilised ligand,10 µM,26%,CCCNc1nc(C#Cc2ccc(Cl)s2)nc2c1ncn2[C@H]1[C@H](O)[C@H](O)[C@]2(C(=O)NC)C[C@H]12
binding,competition with immobilised ligand,1 µM,74%,COc1cnc(Nc2cccc(S(N)(=O)=O)c2)nc1N1CCN(c2ccccc2)CC1
binding,competition with immobilised ligand,10 µM,12%,c1cncc(-c2cccc(Nc3nccc(NC4CCCCC4)n3)c2)c1
binding,,1 µM,83%,C[C@H]1CCN(c2nccc(-c3cnn4ncccc34)n2)C1
cell-free assay,competition with immobilised ligand,1 µM,64%,C[C@H](c1ccc(F)cc1)N(Cc1cccc(C(=O)O)c1)C(=O)c1cnc2ccccc2c1
binding,,1 µM,72%,CN(C)c1ncc(F)c(-c2cnn3ncccc23)n1
binding,competition with immobilised ligand,1 µM,100%,O=C(NCCCN1CCOCC1)c1ccc(Nc2nccc(-c3cc4ccccc4s3)n2)cc1
cell-free assay,competition with immobilised ligand,1 µM,92%,C[C@@]1(Cc2ccc(C#N)cc2)C(=O)N(c2cc(Cl)cc(Cl)c2)c2ncc(C(=O)NC3(c4nc(C5CCC5)no4)CC3)n21
binding,,1 µM,79%,CN(C)c1nccc(-c2cnc3ncccn23)n1
cell-free assay,competition with immobilised ligand,1 µM,69%,COc1cc(-c2cn(C3CCc4ccccc4N(CC(F)(F)F)C3=O)nn2)ccc1-n1ccc(C)n1 (centres unmarked)
binding,,1 µM,100%,CC1CCCN1c1nccc(-c2cnn3ncccc23)n1 (centres unmarked)
binding,competition with immobilised ligand,1 µM,15%,O=C(c1ccc(Nc2ncc(Cl)c(-c3cc4ccccc4s3)n2)cc1)N1CCC(N2CCCC2)CC1
cell-free assay,competition with immobilised ligand,1 µM,97%,CS(=O)(=O)NCC[C@H](NC(=O)c1cncc2c1cnn2-c1ccc(F)cc1)c1ccnc(S(C)(=O)=O)c1
binding,,1 µM,88%,c1cnn2ncc(-c3ccnc(N4CCC45COC5)n3)c2c1
cell-free assay,competition with immobilised ligand,1 µM,100%,Cc1nc(C2CCN(C(=O)c3ccc(OC(F)(F)F)cc3N)CC2)c2ncc(N3CCN(C)CC3)cc2n1
binding,competition with immobilised ligand,1 µM,87%,O=C(NCC1CCOCC1)c1n[nH]cc1NC(=O)c1c(F)cccc1F
cell-free assay,competition with immobilised ligand,5 µM,38%,FC(F)(F)Oc1cccc(-c2cnc3ccc(-c4ccncc4)nn23)c1
cell-free assay,competition with immobilised ligand,1 µM,94%,NS(=O)(=O)c1cc(NC(=O)Cc2ccccc2)ccc1Oc1cccc(Cl)c1
binding,,1 µM,100%,CN(CCCC(F)(F)F)c1nccc(-c2cnn3ncccc23)n1
binding,competition with immobilised ligand,1 µM,72%,O=C(c1ccc(Nc2nccc(-c3cc4ccccc4s3)n2)cc1)N1CCC(N2CCCC2)CC1
